Molecules are shown by their SMILES.

The first experiment relates to HL-60. The experiment is described as follows: Cytotoxicity against human HL60 cells after 72 hrs by MTT assay. The following applies: HL-60, 72 h. The format is functional, cell-based. An outline of the steps:
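HL-60 human leukemia cells were plated in 96-well plates and exposed in triplicate to graded concentrations for 72 h. MTT was added for 4 h at 37 °C, then extraction buffer (10% SDS, 5% isobutanol, 0.01 M HCl) overnight at 37 °C. Absorbance was read at 570 nm.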
(In general: Tetrazolium assays rely on reduction of a dye to a coloured formazan, in cell work by metabolically active cells.)
As a reminder, the IC50 is the concentration at which inhibition is half-maximal. Read a high IC50 as weaker potency in that assay. Consider `CCCC(=O)O[C@@H]1[C@@H]2[C@@H](OC(C)=O)[C@]3(OC2(C)C)[C@H](C)CC[C@H](OC(=O)c2ccccc2)[C@@]3(C)[C@@H]1OC(=O)c1ccccc1`, for which the IC50 came out at 5.3 µM. That is a single-digit micromolar value. The same measure, in the same setting: the value for `CC(=O)O[C@H]1C[C@@H]2[C@@H](OC(=O)c3ccccc3)[C@]3(OC2(C)C)[C@H](C)CC[C@H](OC(=O)c2ccccc2)[C@@]13C` was 2.8 µM.

Consider `CC(=O)O[C@H]1C[C@@H](C)[C@@]23C[C@@H](C[C@H](OC(C)=O)[C@]2(C)[C@H]1OC/C=C/c1ccccc1)C(C)(C)O3`, for which half-maximal inhibition (IC50) was put at 3.3 µM.

The molecule `CC(=O)O[C@@H]1[C@H]2[C@@H](O)[C@@H](OC(=O)c3ccccc3)[C@]3(C)[C@@H](OC/C=C/c4ccccc4)CC[C@@H](C)[C@@]13OC2(C)C` gave an IC50 of 8.3 µM. As to `CC(=O)O[C@@H]1[C@@H]2[C@@H](OC(C)=O)[C@]3(OC2(C)C)[C@H](C)CC[C@H](OC(C)=O)[C@@]3(C)[C@H]1OC(=O)c1ccccc1`, inhibition was half-maximal at 6.8 µM (IC50). This IC50 and that of the molecule before are within 1.5-fold of each other.

Another experiment deals with HL-60. Briefly: Cytotoxicity against human HL60 cells at 10 uM after 72 hrs by MTT assay. The format is functional.
Settings: not given
An outline of the steps:
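MTT was added for 4 h at 37 °C, followed by extraction buffer (10% SDS, 5% isobutanol, 0.01 M HCl) overnight at 37 °C. Absorbance was read at 570 nm, with etoposide as positive control.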
Regarding `CC(=O)O[C@@H]1[C@H]2C[C@H](OC/C=C/c3ccccc3)[C@]3(C)[C@@H](OC(C)=O)[C@@H](OC(=O)c4ccccc4)C[C@@H](C)[C@@]13OC2(C)C`, the Activity is on record as below 50%. On the same count and under the same terms, the result for `CC(=O)O[C@H]1CC[C@@H](C)[C@]23OC(C)(C)[C@H](C[C@H](OC(=O)c4ccccc4)[C@]12C)[C@H]3O` reads below 50%; that for `CC(=O)O[C@@H]1[C@H]2[C@@H](O)[C@@H](OC(=O)c3ccccc3)[C@]3(C)[C@@H](O)CC[C@@H](C)[C@@]13OC2(C)C`, below 50%; that for `CC(=O)O[C@@H]1[C@H]2C[C@H](OC/C=C/c3ccccc3)[C@]3(C)[C@@H](OC(C)=O)[C@@H](O)C[C@@H](C)[C@@]13OC2(C)C`, below 50%. Same read-out and setting: the value for `CC(=O)O[C@H]1C[C@](C)(O)[C@@]23C[C@@H](C[C@H](OC(=O)/C=C/c4ccccc4)[C@]2(C)[C@H]1OC(C)=O)C(C)(C)O3` was below 50%. For `CC(=O)O[C@H]1CC[C@@H](CO)[C@]23OC(C)(C)[C@H](C[C@H](OC(=O)c4ccccc4)[C@]12C)[C@H]3OC(=O)c1ccccc1`, the Activity is on record as below 50%. Still for that read-out and setting: the result for `C[C@@H]1CC[C@H](OC(=O)c2ccccc2)[C@@]2(C)[C@H](OC(=O)c3ccccc3)[C@H](OC(=O)c3ccccc3)[C@@H]3[C@@H](O)[C@]12OC3(C)C` reads below 50%; that for `CC(=O)O[C@@H]1[C@H]2[C@@H](OC(=O)c3ccccc3)[C@H](OC(=O)c3ccccc3)[C@]3(C)[C@@H](OC(=O)c4ccccc4)CC[C@@H](C)[C@@]13OC2(C)C`, below 50%; that for `CC(=O)O[C@@H]1[C@@H]2[C@@H](OC(C)=O)[C@]3(OC2(C)C)[C@H](C)CC[C@H](O)[C@@]3(C)[C@@H]1OC(=O)c1ccccc1`, below 50%. The same measure, in the same setting: the result for `CC(=O)O[C@@H]1[C@@H]2[C@@H](OC(C)=O)[C@]3(OC2(C)C)[C@H](C)CC[C@H](OC(=O)c2ccccc2)[C@@]3(C)[C@@H]1OC(=O)c1ccccc1` reads below 50%.

Values taken from ChEMBL document CHEMBL1157414, “Cytotoxic dihydroagarofuranoid sesquiterpenes from the seeds of Celastrus orbiculatus” (J Nat Prod, 2008).
